Compound activity: PubChem BioAssay, several laboratories
Sampled rows, rich in hits. Any-hit rate of the full collection: about 4.3%.
SMARCA2 activ: SMARCA2 (BRM) function activators, primary screen, cell-based, luminescence, high throughput | activation, % at 9.1 µM | MG213 cells, MMTV-luciferase reporter, dexamethasone, overnight | hit rate 1% among 370,000; in the data active = activation above about 7.8%
CR mimetic SO: reduction of superoxide in aged yeast, primary screen, HTS. S. cerevisiae aged cells, superoxide DHE fluorescence; hits give low values. superoxide response (% of plate mean), % at 10 µM. hit rate 0.18% among 330,000;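 active = superoxide response under a set limit, about three screen SD below normal, cut at about 65% in these data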;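 also: yeast aged for seven days with compound at 30 °C before DHE staining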
AHR activator: AHR activators, primary screen, cell-based, luminescence, luciferase reporter, human. hit rate 2.5% among 320,000. Aryl hydrocarbon receptor (Homo sapiens), P35869. activation, % at 5 µM. AID 2796, 2010. AHR-responsive luciferase reporter cells; in the data active = activation above about 47%
SR-BI DiI inh: inhibitors of SR-BI mediated HDL lipid uptake, primary screen, ldlA[mSR-BI] cells, fluorescence, single point | ldlA[mSR-BI] CHO cells, DiI-HDL uptake fluorescence, 3 h | inhibition, % at 12.5 µM | Scavenger receptor class B member 1 (Mus musculus), Q61009 | hit rate 0.96% among 320,000;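 active = mean replicate inhibition of at least 70% and a set share of replicates each scoring 70 or more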
Target sequence (Q61009 whole entry, looked up): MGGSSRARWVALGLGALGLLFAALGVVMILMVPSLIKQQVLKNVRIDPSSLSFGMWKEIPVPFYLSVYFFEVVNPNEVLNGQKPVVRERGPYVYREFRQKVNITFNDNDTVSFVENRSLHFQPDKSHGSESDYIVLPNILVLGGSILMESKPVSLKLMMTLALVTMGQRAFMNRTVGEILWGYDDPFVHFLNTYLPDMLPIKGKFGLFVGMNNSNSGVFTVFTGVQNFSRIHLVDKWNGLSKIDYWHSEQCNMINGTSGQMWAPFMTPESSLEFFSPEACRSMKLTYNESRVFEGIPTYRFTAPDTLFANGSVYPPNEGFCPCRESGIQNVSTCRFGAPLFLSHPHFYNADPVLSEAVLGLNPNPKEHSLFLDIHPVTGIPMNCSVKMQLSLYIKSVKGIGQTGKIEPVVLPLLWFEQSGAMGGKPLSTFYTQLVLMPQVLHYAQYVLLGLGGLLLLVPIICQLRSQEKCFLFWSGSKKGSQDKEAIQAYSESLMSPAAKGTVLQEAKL
Lipid droplet: inhibitors of hepatocyte lipid droplet formation, primary screen, imaging, high-throughput imaging, BODIPY stain; hit rate 0.4% among 240,000; AML12 mouse hepatocytes, oleate lipid droplets; inhibition, % at 6.5 µM;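 active = lipid droplet intensity inhibited by at least 50%, with more than 500 cells counted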
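Assay system: AML12 mouse liver cells | Compound: 6.5 µM single-point dosing | Schedule: Overnight exposure | Technique: Fluorescence imaging, 20x objective, two fields per well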
SR-BI DiI-HDL act: activators of SR-BI mediated DiI-HDL uptake, primary screen, ldlA[mSR-BI] CHO cells, DiI fluorescence. hit rate 0.096% among 320,000. 3 h; 100 = double the neutral-control signal. AID 504775, 2011. activation, % at 12.5 µM;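 active = mean replicate activation of at least 60% and every replicate at or above 60%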
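System: CHO ldlA[mSR-BI] cells / Medium: HEPES-buffered (25 mM, pH 7.4) F12 plus 0.5% BSA / Probe or stimulus: labelled HDL, 10 µg/mL / Doses: single compound concentration, delivered by pin transfer / Schedule: 3 h, 37 °C / Measured by: DiI fluorescence, bottom read / Measure: cell-associated DiI fluorescence as measure of HDL uptake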
AHR act cf: AHR activators, confirmation, cell-based, luminescence, luciferase reporter, human | shares compounds with AHR activator | human cells, AHR-responsive luciferase reporter | activation, % at 9 µM | hit rate 87% among 2,300 | AID 2845, 2010; in the data active = activation above about 49%;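 also: HepG2 hepatoma cells carrying a DRE-driven firefly luciferase reporter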
PXR act counter: human PXR activators, counter-screen for AHR activator project, cell-based, luciferase luminescence. shares compounds with AHR activator. cell-based PXR reporter. activation, % at 11.6 µM. hit rate 88% among 2,300. AID 434939, 2010; in the data active = activation above about 11%;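 also: human hepatoma DPX-2 cells expressing full-length human PXR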
A number is an active result; 0 = inactive; - = no result given.

SMILES	SMARCA2 activ	CR mimetic SO	AHR activator	SR-BI DiI inh	Lipid droplet	SR-BI DiI-HDL act	AHR act cf	PXR act counter
O=C(N/N=C/c1ccc(F)cc1)c1cc(-c2ccco2)nc2ccccc12	0	0	0	0	-	0	-	-
O=C(N/N=C/c1ccccn1)c1cccc(S(=O)(=O)Nc2ccccc2Cl)c1	0	0	0	0	0	0	-	-
N#CCC[C@@H]1CC[C@]2(CCCN(Cc3ccccc3)C2)O1	0	-	-	-	-	-	-	-
Fc1ccc(-c2nc3c4ccccc4ccn3c2Cc2ccsc2)cc1	0	-	-	-	-	-	-	-
C=CCNC(=O)c1cc(-c2ccncc2)nc2c(C)cc(C)cc12	0	0	81	0	0	0	65	45
O=C(NC(=S)N1CCCc2ccccc21)c1ccc(Br)cc1	0	0	88	0	0	0	84	20
COc1ccc(-c2nn(C)c3sc(C(=O)NCc4ccco4)cc23)cc1OC	0	0	134	0	0	0	112	35
CCN(C(=O)[C@@H](C)[C@@H](O)c1ccc(Cl)cc1)c1ccccc1	0	-	-	-	-	-	-	-
O=C1c2ccccc2-n2c1nc1ccccc1c2=O	0	0	108	0	0	0	155	30
Cc1cccc(Nc2nnc(SCC(=O)NC(=O)Nc3ccc4c(c3)OCCO4)s2)c1	0	0	0	0	0	0	-	-
Cc1ccc(-c2ocnc2C(=O)Nc2ccccc2C(=O)N2CCCC2)cc1	0	0	0	-	0	-	-	-
Cc1cccc(-c2cccc3c4c([nH]c23)[C@@H]2C[C@H](N(C)C(=S)Nc3ccc(C#N)cc3)[C@H]([C@H](C)O)CN2CC4)c1	0	-	-	-	-	-	-	-
Cc1ccc(NC(=O)c2[nH]cnc2C(=O)NN)cc1	0	0	79	0	0	0	82	16
CCc1ccccc1NC(=O)CSc1nc2n[nH]c(C)c2c(=N)n1-c1ccc(OC)cc1	0	-	-	0	0	0	-	-
COCc1[nH]nc2c1C(c1ccc(C)cc1)NC2=O (configuration not stated)	0	-	-	-	-	-	-	-
CC(=O)c1c(C)nc(-c2ccc(Cl)cc2)nc1NC(=O)C(C)C	0	0	116	0	0	0	137	46
c1csc(-c2nc3ccccc3[nH]2)c1	0	0	0	0	0	0	-	-
COc1ccc(-c2[nH]c(-c3ccc(C)cc3)nc2SCC(=O)NCc2ccco2)cc1OC	0	0	121	0	-	0	85	12
CC(C)c1[nH]nc2c1C(c1cccc(C(F)(F)F)c1)N(c1ccccc1)C2=O (configuration not stated)	0	-	-	-	-	-	-	-
COc1ccc(NC(=S)Nc2ccc3nccnc3c2)cc1	0	0	0	0	0	0	-	-
CN(C)S(=O)(=O)c1cccc(NC(=O)/C=C/c2ccc(S(=O)(=O)N3CCOCC3)cc2)c1	0	0	0	0	-	0	-	-
COc1ccc(C(=O)N/C(=C\c2cn(C)c3ccccc23)C(=O)OCC(C)C)cc1	0	0	90	0	0	0	60	137
Cc1ccc2c(c1)N=C(c1ccc(Cl)cc1)CO2	0	0	135	0	0	0	108	31
Cc1c2ccccc2nc2c(F)c(N(C)C)c(F)c(F)c12	0	0	122	0	0	0	0	46
O=C(OC12CCCN(C1)/C(=C/c1cccc(Cl)c1)C2)C1CCCC1 (configuration not stated)	0	-	-	-	-	-	-	-
SMILES	SMARCA2 activ	CR mimetic SO	AHR activator	SR-BI DiI inh	Lipid droplet	SR-BI DiI-HDL act	AHR act cf	PXR act counter
Cc1cccc(Nc2nc(-c3ccc(F)cc3)cs2)n1	0	0	79	0	0	0	111	10
Cc1cc(S(=O)(=O)NC[C@H]2O[C@@H](n3cnc4c(N)ncnc43)[C@H](O)[C@@H]2O)c(C)s1	0	0	0	0	-	0	-	-
Cc1ccc(-c2nc3cccnc3s2)cc1NS(=O)(=O)c1ccc2c(c1)CCCC2	0	0	93	0	0	0	56	154
CCN1C(=O)N/C(=C/c2cc(C)n(Cc3ccccc3)c2C)C1=O	0	0	136	0	0	0	103	230
COc1ccc(-c2[nH]c(-c3ccc(C)cc3)nc2SCC(=O)NC2CCCC2)cc1	0	0	104	80	0	0	88	86
Cc1ccc2nc(SCC(=O)Nc3cc(C)on3)[nH]c2c1	0	0	0	0	0	0	-	-
CCOC(=O)C1=C(COC(=O)/C=C/c2ccc(OC)c(OC)c2)NC(=O)NC1C (configuration not stated)	0	0	0	0	-	0	-	-
CCOC(=O)CCCCCN(Cc1ccccc1)S(=O)(=O)c1ccc([N+](=O)[O-])cc1	0	0	92	0	0	0	0	27
CCOc1cccc(-c2nn3c(-c4cccc(C)c4)nnc3s2)c1	0	-	-	-	-	-	-	-
CC(C)CN1CCC(CN2C(=S)NC[C@@H]2Cc2ccccc2)CC1	0	-	-	-	-	-	-	-
COc1ccc2c(c1)CN1C(=O)N(C3CCCC3)S(=O)(=O)CC21 (configuration not stated)	0	-	-	-	-	-	-	-
CCCc1cc(=O)oc2cc(OCC(=O)NCc3cccs3)ccc12	0	0	87	0	0	0	0	44
CC1Cc2ccccc2N1Cc1cc(=O)c(OCC(=O)Nc2ccccc2)co1 (configuration not stated)	0	0	0	0	-	0	-	-
COc1ccc(C(=O)N/N=C/C(=O)c2ccccc2)cc1	0	-	-	0	0	0	-	-
O=C1N2CCc3ccccc3C2CS(=O)(=O)N1CCc1ccccc1 (configuration not stated)	0	-	-	-	-	-	-	-
O=C(Nc1ccc2c(c1)OCO2)c1ccccc1	0	0	101	0	0	0	52	24
COc1ccc(OC)c(/C=N/NC(=O)CNC(=O)c2ccc(S(=O)(=O)N3CCOCC3)cc2)c1	0	0	125	0	0	0	0	0
CCn1c(COc2ccc(C)cc2)nnc1SCc1cccc(C(F)(F)F)c1	0	-	-	-	-	-	-	-
O=S(=O)(Nc1ccc(-c2nc3cccnc3s2)cc1)c1cccs1	0	0	95	0	0	0	98	29
O=C(Cc1ccccc1)Nc1nc(=O)c2ccccc2s1	0	0	0	0	-	0	-	-
COCc1cc(N2CCNC[C@H]2C)ccc1N1C[C@@H](C)O[C@@H](C)C1	0	-	-	-	-	-	-	-
NS(=O)(=O)c1ccc(N/N=C/C=C/c2ccccc2[N+](=O)[O-])cc1	0	0	82	0	0	0	0	25
COc1ccc(C(=S)N2CCOCC2)cc1OC(=O)c1ccc([N+](=O)[O-])cc1[N+](=O)[O-]	0	0	0	-	0	-	-	-
CCCc1cc(=O)oc2cc(C)cc(OCC(=O)Nc3cccnc3)c12	0	0	116	0	0	0	82	26
